The text below walks through data of ChEMBL document CHEMBL1140161, “Structure-activity relationships in 1,4-benzodioxan-related compounds. 9. From 1,4-benzodioxane to 1,4-dioxane ring as a promising template of novel alpha1D-adrenoreceptor antagonists, 5-HT1A full agonists, and cytotoxic agents” (J Med Chem, 2008).

Molecules are shown by their SMILES.

Assay [1] has as its target T1, 5-hydroxytryptamine receptor 1A (Homo sapiens, UniProt P08908).
T1 sequence (P08908 whole entry): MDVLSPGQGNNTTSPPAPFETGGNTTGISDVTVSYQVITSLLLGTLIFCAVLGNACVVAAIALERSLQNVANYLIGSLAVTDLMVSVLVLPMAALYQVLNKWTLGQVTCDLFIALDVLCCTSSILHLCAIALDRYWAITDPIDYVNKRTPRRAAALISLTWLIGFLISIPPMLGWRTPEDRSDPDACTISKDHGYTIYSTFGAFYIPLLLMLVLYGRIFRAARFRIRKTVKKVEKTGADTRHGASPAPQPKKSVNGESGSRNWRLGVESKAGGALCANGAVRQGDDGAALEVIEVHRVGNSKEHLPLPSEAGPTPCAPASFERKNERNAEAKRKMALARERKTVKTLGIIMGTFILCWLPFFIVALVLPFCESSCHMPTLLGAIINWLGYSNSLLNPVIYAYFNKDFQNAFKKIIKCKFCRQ
Description: Displacement of [3H]8-OH-DPAT from human cloned 5HT1A receptor expressed in human HeLa cells. Format: cell-based.

Assay [2] has as its target T2, Alpha-1B adrenergic receptor (Homo sapiens, UniProt P35368).
T2 sequence (P35368 whole entry): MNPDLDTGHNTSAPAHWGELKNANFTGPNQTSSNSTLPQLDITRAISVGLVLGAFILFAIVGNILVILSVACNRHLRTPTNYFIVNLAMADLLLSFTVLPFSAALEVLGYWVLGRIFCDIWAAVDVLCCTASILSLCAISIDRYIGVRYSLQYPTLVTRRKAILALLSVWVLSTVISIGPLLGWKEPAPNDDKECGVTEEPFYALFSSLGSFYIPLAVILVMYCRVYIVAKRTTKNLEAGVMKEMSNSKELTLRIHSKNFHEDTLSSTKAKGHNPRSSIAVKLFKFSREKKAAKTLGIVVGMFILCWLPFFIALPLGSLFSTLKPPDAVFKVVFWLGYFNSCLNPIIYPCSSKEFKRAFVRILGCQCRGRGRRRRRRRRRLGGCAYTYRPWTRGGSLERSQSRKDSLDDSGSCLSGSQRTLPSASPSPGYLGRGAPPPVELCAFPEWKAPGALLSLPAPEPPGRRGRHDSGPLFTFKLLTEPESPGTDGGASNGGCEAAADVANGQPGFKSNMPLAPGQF
Description: Displacement of [3H]prazosin from human cloned Alpha-1B adrenoceptor expressed in CHO cells. Format: cell-based. In a few lines: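 [3H]prazosin binding to cloned human α1-adrenoceptor subtypes expressed in CHO cell membranes. Affinity reported as pKi for each subtype.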
A general note: Displacement assays read how much labelled ligand stays bound in the presence of the test substance.

Assay [3] concerns the target T3, 5-hydroxytryptamine receptor 1A (Homo sapiens) (UniProt P08908).
T3 sequence (whole entry): T1 sequence (P08908 whole entry)
Description: Agonist activity at human cloned 5HT1A receptor expressed in HeLa cell membrane assessed as stimulation of [35S]GTPgammaS binding relative to 5-hydroxytryptamine. Format: functional, cell membranes. In a few lines: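 Activation measured as [35S]GTPγS binding in membranes from HeLa cells expressing cloned human 5-HT1A receptor. pD2 is the negative log of agonist concentration giving 50% of maximal stimulation, from two to three experiments agreeing within 20%. Efficacy is given relative to 5-HT.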

The target of assay [4] is T3, 5-hydroxytryptamine receptor 1A (Homo sapiens). Description: Agonist activity at human cloned 5HT1A receptor expressed in human HeLa cell membrane assessed as stimulation of [35S]GTPgammaS binding. Type of assay: functional, cell membranes. In a few lines: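 Membranes from HeLa cells expressing cloned human 5-HT1A receptor; agonist-stimulated [35S]GTPγS binding measured. pD2 is the negative log of the agonist concentration giving 50% of maximal [35S]GTPγS binding stimulation; values from two to three experiments.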
On the technique in general: GTPγS resists hydrolysis and so accumulates on activated G proteins.

Another assay concerns PC-3. Description: Induction of apoptosis in human PC3 cells assessed as translocation of phosphatidylserine at 50 uM after 48 hrs by annexin V-FITC staining and cytofluorimetric analysis. Format: functional. In a few lines: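 PC-3 prostate cancer cells exposed to compound for 48 h, then stained with annexin V-FITC to detect externalized phosphatidylserine. Read-out by flow cytometry as mean fluorescence intensity (MFI), against untreated and vehicle-treated cells.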

For the compound `c1ccc(OCCNC[C@@H]2CO[C@H](c3ccccc3)CO2)cc1` (relative stereo), the inhibitory constant (Ki) in assay [1] was 25.7 nM; in assay [2] it was above 1000 nM.
For `c1ccc(OCCNC[C@@H]2COCC(c3ccccc3)(c3ccccc3)O2)cc1`, the %max in assay [3] came to 77.1. Besides, the Ki in assay [1] is 0.589 nM; in assay [2], 120 nM. Moreover, the pD2 in assay [4] was found to be 9.11. For the same compound, in the assay with PC-3, the Flu intensity came out at 76.98.
Take `COc1ccccc1OCCNC[C@@H]1CO[C@@H](c2ccccc2)CO1` (relative stereo): the Ki in assay [1] was 38.9 nM; in assay [2] it was 282 nM.
In the case of `COc1cccc(OC)c1OCCNC[C@@H]1COCC(c2ccccc2)(c2ccccc2)O1`, in assay [3], the %max was found to be 106. Also, the inhibition constant Ki is 1.41 nM in assay [1] and 324 nM in assay [2]. The pD2 in assay [4] was 8.28.
Consider `COc1cccc(OC)c1OCCNC[C@@H]1COC[C@H](c2ccccc2)O1` (relative stereo), for which the inhibitory constant (Ki) in assay [1] and in assay [2] was above 1000 nM throughout.
With `c1ccc(OCCNC[C@@H]2CO[C@@H](c3ccccc3)CO2)cc1` (relative stereo), the inhibitory constant (Ki) was 148 nM in assay [1] and above 1000 nM in assay [2].
On the same counts, the results for `COc1cccc(OC)c1OCCNC[C@@H]1COC[C@@H](c2ccccc2)O1` (relative stereo) are 417 nM and above 1000 nM.
On the same counts, the results for `COc1cccc(OC)c1OCCNC[C@@H]1CO[C@H](c2ccccc2)CO1` (relative stereo) are 257 nM and above 1000 nM.
In the same order, the values of `COc1cccc(OC)c1OCCNC[C@@H]1COC(c2ccccc2)(c2ccccc2)CO1` are 229 nM and 126 nM.
For `COc1ccccc1OCCNC[C@@H]1COC[C@H](c2ccccc2)O1` (relative stereo), in assay [3], the %max was found to be 78.1. The inhibitory constant (Ki) was 4.17 nM in assay [1] and 269 nM in assay [2].
Turning to `COc1cccc(OC)c1OCCNC[C@@H]1CO[C@@H](c2ccccc2)CO1` (relative stereo), the values for the Ki in assay [1] and in assay [2] were 234 nM and above 1000 nM, respectively.
In the same order, the values of `c1ccc(OCCNC[C@@H]2COC[C@H](c3ccccc3)O2)cc1` (relative stereo) are 53.7 nM and above 1000 nM.
Regarding `COc1ccccc1OCCNC[C@@H]1CO[C@H](c2ccccc2)CO1` (relative stereo), the %max in assay [3] worked out at 85.5. Moreover, the inhibition constant (Ki) in assay [1] is 3.47 nM; in assay [2] it was 263 nM. In assay [4], the pD2 was determined as 7.88.
Take `COc1ccccc1OCCNC[C@@H]1COC[C@@H](c2ccccc2)O1` (relative stereo): the Ki in assay [1] is 6.03 nM; in assay [2] it was 302 nM.
On the same counts, the results for `c1ccc(OCCNC[C@@H]2COC[C@@H](c3ccccc3)O2)cc1` (relative stereo) are 52.5 nM and above 1000 nM.
Take `COc1ccccc1OCCNC[C@@H]1COC(c2ccccc2)(c2ccccc2)CO1`: the values for the inhibitory constant (Ki) in assay [1] and in assay [2] were 7.59 nM and 74.1 nM, respectively.
In the same order, the values of `c1ccc(OCCNC[C@@H]2COC(c3ccccc3)(c3ccccc3)CO2)cc1` are 37.2 nM and 141 nM.
In the case of `COc1ccccc1OCCNC[C@@H]1COCC(c2ccccc2)(c2ccccc2)O1`, the %max in assay [3] worked out at 81.5. The Ki in assay [1] is 0.661 nM; in assay [2], 56.2 nM. For the same compound, in assay [4], the pD2 came to 9.4.

Broadly, the Ki is a dissociation constant, usually derived from enzyme kinetics or from competition with a known ligand. A higher Ki goes with a looser hold on the target.
